Thrombin inh – thrombin (human) inhibition; AID 1046; 0.26% of 220,000 active; inhibition, % at 5 µM; alpha-thrombin, Boc-VPR-AMC fluorogenic substrate cleavage;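 active = inhibition at or above 40%; inactive = inhibition below 40%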
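Material: Human alpha-thrombin protein | Buffer or medium: pH 7.5 Tris-saline with Tween 20 | Reagent: Boc-VPR-AMC substrate, 15 µM final | Schedule: Reaction at ambient temperature | Detection: AMC fluorescence at 355 nm excitation and 460 nm emission | Evaluation: Percent inhibition scaled between no-compound controls and no-enzyme blanks | Controls: no-compound enzyme wells and no-enzyme blanks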
FXIa inh – inhibitors of human coagulation factor XIa. purified FXIa, Boc-Glu-Ala-Arg-AMC fluorogenic substrate. 0.14% of 220,000 active. inhibition, % at 5 µM. P03951;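 active = inhibition of at least 40%; inactive = inhibition below 40%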;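 also: fluorescence of freed AMC excited at 355 nm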
hK5 inh – kallikrein 5 (human) inhibition; Q9Y337; recombinant hK5, fluorogenic AMC substrate cleavage; 0.59% of 210,000 active; inhibition, % at 5 µM;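 active = inhibition of 40% or more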
Target sequence (Q9Y337 67-293 limits assumed): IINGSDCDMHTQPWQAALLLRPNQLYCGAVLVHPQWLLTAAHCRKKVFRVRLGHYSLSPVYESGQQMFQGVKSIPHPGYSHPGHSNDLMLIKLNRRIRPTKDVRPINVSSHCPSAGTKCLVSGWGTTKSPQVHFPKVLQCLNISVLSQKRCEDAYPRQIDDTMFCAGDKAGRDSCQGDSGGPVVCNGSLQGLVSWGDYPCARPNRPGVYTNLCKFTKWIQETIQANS
FXIIa inh 1536 – factor XIIa (human) inhibition; P00748; AID 800; 0.3% of 220,000 active; purified FXIIa, Boc-QGR-AMC fluorogenic substrate, 2 h; inhibition, % at 5 µM; in the data active = inhibition above about 40%
A number is an active result; . = inactive; / = no result shown. A selection: hits, their analogues and other compounds. The true share with any hit is near 1%.

SMILES | Thrombin inh | FXIa inh | hK5 inh | FXIIa inh 1536
Nc1nc(CSC(=S)N2CCCCC2)nc(Nc2ccccc2)n1 | . | . | 66.8 | .
CCOc1ccc(CNC(=S)N/N=C/c2ccncc2)cc1 | . | . | . | .
Clc1ccc(-c2cc(-c3nnc4n3CCCCC4)c3ccccc3n2)cc1 | . | . | . | .
CCOc1ccc(NC(=O)C2CC(=O)N(C(C)C)C2)cc1 (stereo not given) | . | . | . | .
COC(=O)CSc1nnc(-c2sc3cc(OC)ccc3c2Cl)n1C | . | . | . | 47.8
COc1ccc(C)cc1NC(=S)N1CCN(S(C)(=O)=O)CC1 | . | . | . | .
Cc1ccc(S(=O)(=O)N(c2nc(N(C)C)nc(N(C)C)n2)n2cnnc2)cc1 | . | . | . | .
Cc1onc(-c2ccccc2)c1C(=O)N(Cc1ccco1)Cc1cccs1 | . | 40 | . | .
Cc1ccc(NC(=O)Cc2ncc(C(F)(F)F)cc2Cl)cc1Cl | . | . | 57.4 | .
CCOC(=O)c1c(NC(=O)C(C)Sc2cccc[n+]2[O-])sc2c1CCN(Cc1ccccc1)C2 (stereo not given) | . | . | . | .
CC12CN3CC(C)(CN(C1)C3c1ccc3c(c1)OCO3)C2O (stereo not given) | . | . | . | .
CCOC(=O)c1c(-c2ccccc2)csc1NC(=O)CCN1CCOCC1 | . | . | . | .
O=C(O)CC(Cc1ccc(Br)cc1)C(=O)O (stereo not given) | . | . | . | 61
CCCNC(=O)CN(C1CCCCC1)S(C)(=O)=O | . | . | . | .
CCOC(=O)n1c(=O)n(Cc2ccccc2)c2ccccc21 | . | . | . | .
CC(C)(CC(=O)O)CC(=O)Nc1ccc(Oc2ccc(C(C)(C)C)cc2)nc1 | . | . | . | .
Cc1ccc(S(=O)(=O)N(Cc2ccccc2)c2ccccc2C(=O)Nc2ccccc2C(=O)NCc2ccco2)cc1 | . | . | . | .
COc1cc(C)c(Cl)cc1S(=O)(=O)NC1CC(C)(C)NC(C)(C)C1 | . | . | . | .
Cc1ccc(S(=O)(=O)Nc2ccc3c(c2)CCC3)cc1 | . | . | . | .
COc1ccc(C(=O)NC(C)c2nnc(SCC(=O)Nc3nc(C)cs3)n2C)cc1 (stereo not given) | . | . | . | .
CC1CCC2(CC1)NC(=S)N(c1ccccc1)N2 (stereo not given) | . | . | . | .
Cc1ccc(C)c(C(=O)c2c(C)nc3sccn23)c1 | . | . | 44 | .
CCOC(=O)c1c(NC(=O)CSc2ncccn2)sc2c1CCN(Cc1ccccc1)C2 | . | . | 43.2 | .
CCOC(=O)c1sc(NC(=O)CSc2nnc(Cc3ccccc3)o2)c(C(=O)OCC)c1C | . | . | 73.6 | .
CCn1nc(C)c([N+](=O)[O-])c1C(=O)NNC(=O)c1ccccc1Cl | . | . | . | .
SMILES | Thrombin inh | FXIa inh | hK5 inh | FXIIa inh 1536
O=C(Nc1cccnc1)c1ccccc1O | . | . | . | .
CCCCCCCc1c(O)nc(SCCN(C)C)[nH]c1=O | . | 68.8 | . | .
COc1ccccc1CNC(=O)c1cccc2c1C(=O)N(Cc1cccnc1)C2 | . | . | / | .
O=C1CSC(c2cn(-c3ccccc3)nc2-c2cc3ccccc3oc2=O)N1Cc1ccco1 (stereo not given) | . | . | 153.2 | .
CCn1ncc(C2=NOC(C(=O)Nc3c(C)n(C)n(-c4ccccc4)c3=O)C2)c1C (stereo not given) | . | . | 59.8 | .
CCn1c(C(C)NC(C)=O)nc2ccccc21 (stereo not given) | . | . | 57 | .
OCCC1CN(Cc2cccc3nonc23)CCN1C1CCCCC1 (stereo not given) | . | . | / | .
COc1ccccc1NC(=O)C1C2CCCCC21 (stereo not given) | 104 | . | 61 | .
Cc1ccc(SCc2cc(=O)n3ccsc3n2)c(C)c1 | . | . | . | .
CC(C)CNC(=O)CN(C1CCCCC1)S(C)(=O)=O | . | . | 51.7 | .
CCC1CCCCN1C(=S)Nc1ccc(OC(F)F)cc1 (stereo not given) | . | . | . | .
CCOC(=O)CSc1n[nH]c(NC(=O)CC)n1 | . | . | / | .
N#Cc1c(N)nc2c3c(sc(=N)c2c1N)NC(=O)CC3c1c(F)cccc1Cl (stereo not given) | . | . | 68 | .
CCOc1ccc(N(Cc2ccccc2F)C2=NC3CS(=O)(=O)CC3S2)cc1 (stereo not given) | . | . | 44.7 | .
N#Cc1cnn(Cc2ccc(Cl)cc2)c1N | . | . | . | 58
O=C(/C=C/c1ccccc1)N1CCC[C@H]1CO | . | . | . | .
CCC(=O)N/C(=N/c1nc(C)cc(C)n1)Nc1ccc(OC)cc1 | 51.3 | . | . | .
CCOC(=O)CN1CC23C=CC(O2)C(C(=O)Nc2ccc4c(c2)OCO4)C3C1=O (stereo not given) | . | . | . | .
CC(NC(=O)CN(C1CCCCC1)S(C)(=O)=O)c1ccccc1 (stereo not given) | 61.5 | . | . | .
Nc1c(C(=O)Nc2ccc(Cl)c(Cl)c2)sc2nc(-c3cccnc3)ccc12 | . | . | 48.5 | .
CCCSc1nnc(NC(=O)Nc2ccc(F)cc2)s1 | . | . | . | .
CC(CC(=O)NC1CCCC1)c1ccccc1 (stereo not given) | . | . | 60 | .
CCc1ccc(NC(=O)C(=O)NCc2ccccn2)cc1 | . | . | . | .
CC(=O)c1sc(NC(=O)COc2ccc(Cl)cc2C)nc1C | . | . | 59.5 | 71.4
COc1ccc(CNc2nc(-c3cccnc3)nn2C(=O)CC(C)C)cc1 | 95.3 | . | . | .
SMILES | Thrombin inh | FXIa inh | hK5 inh | FXIIa inh 1536
Oc1c(/C=C/C=C/C=Nc2ccccc2)sc(=S)n1Cc1ccccc1 | . | . | . | .
COc1ccc(C(C)C)cc1S(=O)(=O)Nc1ccncc1 | 45.8 | . | . | .
Cc1onc(-c2c(Cl)cccc2Cl)c1C(=O)ONC(=O)c1ccccc1 | . | . | . | .
N#C/C(=C(/O)CN1CCN(c2ccccc2F)CC1)c1nc(-c2ccc(Cl)cc2)cs1 | . | . | . | .
NC(=O)NOCc1c(Cl)cccc1Cl | . | . | . | .
CCOC(=O)CN1CC23C=CC(O2)C(C(=O)Nc2ccc(OCC)cc2)C3C1=O (stereo not given) | . | . | 43.1 | .
NC(=O)N/N=C/C=C/c1ccccc1 | 42 | . | . | .
CCn1ncc(C2=NOC(C(=O)NCc3ccccc3)C2)c1C (stereo not given) | . | . | 45.1 | .
Cc1c(C)n(CCC#N)c2ccccc12 | . | . | . | 43
CCOC(=O)c1c(-c2ccc(C)cc2)csc1NC(=O)CCN1CCOCC1 | 42.3 | . | . | .
Cc1ccc2c(c1)CC1(CN2C)C(=O)OC2(CCCCC2)OC1=O | 60.9 | . | . | .
c1cc(CNC2=NCCCCC2)ccn1 | . | . | 65.4 | .
CCCc1nc2ccccc2c(C(=O)OCC(=O)N2CCc3ccccc32)c1CC | . | . | 58 | .
CN(CC(=O)Nc1ccc(C#N)cc1)Cc1ccc(Cl)cc1Cl | . | . | 52.4 | .
c1ccc2c(-c3nnc4n3CCCCC4)cc(-c3ccncc3)nc2c1 | 45 | . | . | .
Cc1cc2c(NC(=O)Nc3ccccc3)cccc2nn1 | . | . | 57 | .

Screens: PubChem BioAssay, PCMD
